Reference: ChEMBL document CHEMBL4689842, “EUbOPEN Chemogenomics Library wave 1” (2021)

System: Fibroblast
Assay: Multiplex assay against human fibroblast
Assay type: toxicity, cell-based
Procedure, shortened: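 Phenotypes for tubulin, mitochondrial mass and membrane permeability are expressed as per cents of healthy-nucleus cells. Cells were stained live at seeding with Hoechst33342, BioTracker Green Microtubule Cytoskeleton Dye, MitoTracker Red and Annexin V Alexa Fluor 680, then imaged after compound addition on a CQ1 microscope at 37°C and 5% CO2. Machine-learning gating in CellPathfinder separated Hoechst high-intensity objects from normal cells, divided normal cells by nuclear state (healthy, pyknosed, fragmented) and divided pyknosed cells into mitotic or apoptotic.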

[1] = 12 h, 1 µM, compound concentration 1 uM, replicate 1
[2] = 12 h, 1 µM, compound concentration 1 uM, replicate 2
[3] = 12 h, 10 µM, compound concentration 10 uM, replicate 1
[4] = 12 h, 10 µM, compound concentration 10 uM, replicate 2
[5] = 24 h, 1 µM, compound concentration 1 uM, replicate 1
[6] = 24 h, 1 µM, compound concentration 1 uM, replicate 2
[7] = 24 h, 10 µM, compound concentration 10 uM, replicate 1
[8] = 24 h, 10 µM, compound concentration 10 uM, replicate 2
[9] = 48 h, 1 µM, compound concentration 1 uM, replicate 1
[10] = 48 h, 1 µM, compound concentration 1 uM, replicate 2
[11] = 48 h, 10 µM, compound concentration 10 uM, replicate 1
[12] = 48 h, 10 µM, compound concentration 10 uM, replicate 2

## Cc1csc2c(N[C@@H](C)CN3CCN(S(=O)(=O)c4ccc(Cl)c(Cl)c4)CC3)ncnc12
[1]
  Population Apoptotic (%): 56%
  Population Fragmented Nuclei (%): 22%
  Population Healthy Nuclei (%): 46%
  Population Hoechst High Intensity Objects (%): 5%
  Population Membrane Permeable-Phenotype (%): 33%
  Population Mitochondria Different-Phenotype (%): 21%
  Population Mitotic Cells (%): 43%
  Population Normal (%): 94%
  Population Pyknosed Nuclei (%): 31%
  Population Tubulin-Different-Phenotype (%): 87%
  Total Cell Count: 149
[2]
  Population Apoptotic (%): 16%
  Population Fragmented Nuclei (%): 5%
  Population Healthy Nuclei (%): 84%
  Population Membrane Permeable-Phenotype (%): 6%
  Population Mitochondria Different-Phenotype (%): 33%
  Population Mitotic Cells (%): 83%
  Population Normal (%): 95%
  Population Pyknosed Nuclei (%): 10%
  Population Tubulin-Different-Phenotype (%): 47%
  Total Cell Count: 48
[3]
  Population Apoptotic (%): 52%
  Population Fragmented Nuclei (%): 32%
  Population Healthy Nuclei (%): 29%
  Population Hoechst High Intensity Objects (%): 21%
  Population Membrane Permeable-Phenotype (%): 23%
  Population Mitochondria Different-Phenotype (%): 42%
  Population Mitotic Cells (%): 47%
  Population Normal (%): 78%
  Population Pyknosed Nuclei (%): 38%
  Population Tubulin-Different-Phenotype (%): 92%
  Total Cell Count: 113
[4]
  Population Apoptotic (%): 75%
  Population Fragmented Nuclei (%): 12%
  Population Healthy Nuclei (%): 67%
  Population Hoechst High Intensity Objects (%): 4%
  Population Membrane Permeable-Phenotype (%): 56%
  Population Mitochondria Different-Phenotype (%): 98%
  Population Mitotic Cells (%): 25%
  Population Normal (%): 95%
  Population Pyknosed Nuclei (%): 19%
  Population Tubulin-Different-Phenotype (%): 98%
  Total Cell Count: 60
[5]
  Population Apoptotic (%): 59%
  Population Fragmented Nuclei (%): 26%
  Population Healthy Nuclei (%): 44%
  Population Hoechst High Intensity Objects (%): 8%
  Population Membrane Permeable-Phenotype (%): 19%
  Population Mitochondria Different-Phenotype (%): 33%
  Population Mitotic Cells (%): 40%
  Population Normal (%): 91%
  Population Pyknosed Nuclei (%): 29%
  Population Tubulin-Different-Phenotype (%): 90%
  Total Cell Count: 156
[6]
  Population Apoptotic (%): 60%
  Population Fragmented Nuclei (%): 11%
  Population Healthy Nuclei (%): 73%
  Population Hoechst High Intensity Objects (%): 4%
  Population Membrane Permeable-Phenotype (%): 11%
  Population Mitochondria Different-Phenotype (%): 25%
  Population Normal (%): 95%
  Population Pyknosed Nuclei (%): 14%
  Population Tubulin-Different-Phenotype (%): 23%
  Total Cell Count: 64
[7]
  Population Apoptotic (%): 67%
  Population Fragmented Nuclei (%): 36%
  Population Healthy Nuclei (%): 24%
  Population Hoechst High Intensity Objects (%): 23%
  Population Membrane Permeable-Phenotype (%): 19%
  Population Mitochondria Different-Phenotype (%): 71%
  Population Mitotic Cells (%): 32%
  Population Normal (%): 76%
  Population Pyknosed Nuclei (%): 39%
  Population Tubulin-Different-Phenotype (%): 80%
  Total Cell Count: 113
[8]
  Population Apoptotic (%): 80%
  Population Fragmented Nuclei (%): 15%
  Population Healthy Nuclei (%): 57%
  Population Hoechst High Intensity Objects (%): 4%
  Population Membrane Permeable-Phenotype (%): 80%
  Population Mitochondria Different-Phenotype (%): 97%
  Population Mitotic Cells (%): 19%
  Population Normal (%): 95%
  Population Pyknosed Nuclei (%): 26%
  Population Tubulin-Different-Phenotype (%): 97%
  Total Cell Count: 72
[9]
  Population Apoptotic (%): 67%
  Population Fragmented Nuclei (%): 22%
  Population Healthy Nuclei (%): 53%
  Population Hoechst High Intensity Objects (%): 9%
  Population Membrane Permeable-Phenotype (%): 33%
  Population Mitochondria Different-Phenotype (%): 17%
  Population Mitotic Cells (%): 32%
  Population Normal (%): 90%
  Population Pyknosed Nuclei (%): 24%
  Population Tubulin-Different-Phenotype (%): 96%
  Total Cell Count: 155
[10]
  Population Apoptotic (%): 100%
  Population Fragmented Nuclei (%): 31%
  Population Healthy Nuclei (%): 67%
  Population Hoechst High Intensity Objects (%): 8%
  Population Membrane Permeable-Phenotype (%): 9%
  Population Mitochondria Different-Phenotype (%): 7%
  Population Mitotic Cells (%): 0%
  Population Normal (%): 91%
  Population Pyknosed Nuclei (%): 0%
  Population Tubulin-Different-Phenotype (%): 93%
  Total Cell Count: 123
[11]
  Population Apoptotic (%): 100%
  Population Fragmented Nuclei (%): 33%
  Population Healthy Nuclei (%): 37%
  Population Hoechst High Intensity Objects (%): 40%
  Population Membrane Permeable-Phenotype (%): 21%
  Population Mitochondria Different-Phenotype (%): 56%
  Population Mitotic Cells (%): 0%
  Population Normal (%): 59%
  Population Pyknosed Nuclei (%): 29%
  Population Tubulin-Different-Phenotype (%): 82%
  Total Cell Count: 104
[12]
  Population Apoptotic (%): 57%
  Population Fragmented Nuclei (%): 44%
  Population Healthy Nuclei (%): 47%
  Population Hoechst High Intensity Objects (%): 25%
  Population Membrane Permeable-Phenotype (%): 2%
  Population Mitochondria Different-Phenotype (%): 79%
  Population Mitotic Cells (%): 42%
  Population Normal (%): 75%
  Population Pyknosed Nuclei (%): 7%
  Population Tubulin-Different-Phenotype (%): 95%
  Total Cell Count: 120

## CCN(CC)CCCCNc1ncc2cc(-c3cc(OC)cc(OC)c3)c(NC(=O)NC(C)(C)C)nc2n1 [PD-173074]
[1]
  Population Apoptotic (%): 61%
  Population Fragmented Nuclei (%): 20%
  Population Hoechst High Intensity Objects (%): 70%
  Population Membrane Permeable-Phenotype (%): 2%
  Population Mitotic Cells (%): 38%
  Population Normal (%): 29%
  Population Pyknosed Nuclei (%): 63%
  Population Tubulin-Different-Phenotype (%): 8%
  Total Cell Count: 749
[2]
  Population Apoptotic (%): 67%
  Population Fragmented Nuclei (%): 46%
  Population Healthy Nuclei (%): 15%
  Population Hoechst High Intensity Objects (%): 72%
  Population Membrane Permeable-Phenotype (%): 13%
  Population Mitochondria Different-Phenotype (%): 0%
  Population Mitotic Cells (%): 32%
  Population Normal (%): 27%
  Population Pyknosed Nuclei (%): 38%
  Population Tubulin-Different-Phenotype (%): 0%
  Total Cell Count: 352
[3]
  Population Apoptotic (%): 60%
  Population Fragmented Nuclei (%): 44%
  Population Healthy Nuclei (%): 34%
  Population Hoechst High Intensity Objects (%): 57%
  Population Membrane Permeable-Phenotype (%): 0%
  Population Mitotic Cells (%): 39%
  Population Normal (%): 42%
  Population Pyknosed Nuclei (%): 20%
  Population Tubulin-Different-Phenotype (%): 6%
  Total Cell Count: 786
[4]
  Population Apoptotic (%): 66%
  Population Fragmented Nuclei (%): 54%
  Population Healthy Nuclei (%): 32%
  Population Hoechst High Intensity Objects (%): 61%
  Population Membrane Permeable-Phenotype (%): 16%
  Population Mitochondria Different-Phenotype (%): 4%
  Population Mitotic Cells (%): 33%
  Population Normal (%): 38%
  Population Pyknosed Nuclei (%): 12%
  Population Tubulin-Different-Phenotype (%): 8%
  Total Cell Count: 189
[5]
  Population Apoptotic (%): 59%
  Population Fragmented Nuclei (%): 32%
  Population Healthy Nuclei (%): 13%
  Population Hoechst High Intensity Objects (%): 74%
  Population Membrane Permeable-Phenotype (%): 0%
  Population Mitotic Cells (%): 40%
  Population Normal (%): 25%
  Population Pyknosed Nuclei (%): 53%
  Population Tubulin-Different-Phenotype (%): 9%
  Total Cell Count: 594
[6]
  Population Apoptotic (%): 62%
  Population Fragmented Nuclei (%): 44%
  Population Healthy Nuclei (%): 12%
  Population Hoechst High Intensity Objects (%): 72%
  Population Membrane Permeable-Phenotype (%): 16%
  Population Mitochondria Different-Phenotype (%): 0%
  Population Mitotic Cells (%): 37%
  Population Normal (%): 27%
  Population Pyknosed Nuclei (%): 43%
  Population Tubulin-Different-Phenotype (%): 0%
  Total Cell Count: 339
[7]
  Population Apoptotic (%): 51%
  Population Fragmented Nuclei (%): 42%
  Population Healthy Nuclei (%): 39%
  Population Membrane Permeable-Phenotype (%): 2%
  Population Mitochondria Different-Phenotype (%): 0%
  Population Mitotic Cells (%): 48%
  Population Pyknosed Nuclei (%): 18%
  Population Tubulin-Different-Phenotype (%): 5%
  Total Cell Count: 734
[8]
  Population Apoptotic (%): 60%
  Population Fragmented Nuclei (%): 58%
  Population Healthy Nuclei (%): 28%
  Population Hoechst High Intensity Objects (%): 58%
  Population Membrane Permeable-Phenotype (%): 28%
  Population Mitochondria Different-Phenotype (%): 14%
  Population Mitotic Cells (%): 40%
  Population Normal (%): 41%
  Population Pyknosed Nuclei (%): 13%
  Population Tubulin-Different-Phenotype (%): 19%
  Total Cell Count: 177
